# Compound activity as filed in PubChem.
# PvdQ acylase = P. aeruginosa PvdQ acylase inhibition. actives 0.063% (n = 340,000). purified PvdQ acylase, fluorescence plate reader. AID 488965. inhibition, % at 10 µM; in the data active means inhibition above about 30%, passing the limit was not always enough;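 further: 0% = vehicle neutral wells and 100% = reference inhibitor wells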
# HKDC1 inh = HKDC1 (human) hexokinase inhibition; Q2TB90; recombinant HKDC1, G6PDH/diaphorase resazurin coupled fluorescence; inhibition, % at 20 µM; actives 0.16% (n = 340,000); AID 493160;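 active means inhibition above about 35% when tested at 20 µM, limit read from the data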;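 further: plate controls were DMSO wells with enzyme for no effect and DMSO wells lacking enzyme for full effect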
#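 System: Recombinant HKDC1 hexokinase | Amount: HKDC1 at 5 µg/mL | Reagent: Glucose with 1 mM ATP | Doses: Single 20 µM dose | Incubation: Reaction time 90 min, room temperature, protected from light | Signal: Coupled resazurin fluorescence, excitation 525 nm, emission 613 nm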
# ATG4B inhibitor = ATG4B (human) cysteine protease inhibition. Q9Y4P1. ATG4B cleavage of LC3-PLA2, NBD-HPC fluorescence, 1 h. inhibition, % at 8.33 µM. actives 0.51% (n = 340,000); in the data active means inhibition above about 40%
# IMP-1 inh-1 = blocks Pseudomonas aeruginosa IMP-1 metallo-beta-lactamase; actives 0.45% (n = 290,000); inhibition, % at 5.6 µM; purified IMP-1, nitrocefin hydrolysis, epi-absorbance fluorescence; AID 1556;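 active means inhibition above the mean plus 3 SD of all compounds in the same screening run, cut at about 4.5% in these data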;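 further: 0% = IMP-1 with DMSO and 100% = DMSO wells lacking enzyme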
#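 System: purified recombinant IMP-1 beta-lactamase. Medium: Zinc- and detergent-supplemented HEPES buffer, pH 7.1. Compound: one 5.6 µM dose […]. Schedule: 15 min preincubation plus 25 min reaction at 25 °C. Technique: Epi-absorbance fluorescence, 480 nm excitation, 530 nm emission.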
# VIM-2 inhibitor = inhibitors of Pseudomonas aeruginosa VIM-2 metallo-beta-lactamase | purified VIM-2, nitrocefin hydrolysis, epi-absorbance fluorescence | AID 1527 | actives 0.89% (n = 290,000) | inhibition, % at 5.6 µM;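 active means inhibition above the mean of all tested compounds plus 3 SD, cutoff set per screening run, cut at about 7.5% in these data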;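 further: red hydrolysis product quenches plate fluorescence so inhibitors raise well fluorescence; 0% = enzyme with DMSO and 100% = DMSO without enzyme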
# beta cell repl = induces beta-cell replication in MIN6 cells | MIN6 cells proliferation, ATPlite luminescence, 48 h; cells starved in 0.2% serum; 100% = growth in 10% serum | actives 0.29% (n = 330,000) | proliferation, % at 10 µM;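 active means compounds whose signal lies at least 3.5 SD above the mean of all wells on their plate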;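 further: 0% = DMSO-treated cells in low-serum medium and 100% = 10% serum control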
# IMP-1 inh-2 = blocks IMP-1 metallo-beta-lactamase in VIM-2 selectivity screen; shares compounds with VIM-2 inhibitor; purified IMP-1, nitrocefin hydrolysis, epi-absorbance fluorescence; inhibition, % at 5.6 µM; 1,300 tested, under 10 active; call rule not given here;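 further: 0% = enzyme with vehicle and 100% = vehicle without enzyme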
# VIM-2 FRET inh = counter-screen for VIM-2 inhibitors: epi-absorbance artifacts via FRET | shares compounds with VIM-2 inhibitor | purified VIM-2, CCF2 FRET substrate hydrolysis | inhibition, % at 5.6 µM | actives 23% (n = 1,300);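 active means inhibition above the mean of all tested compounds plus 3 SD, cut at about 19% in these data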;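 further: 0% = VIM-2 plus DMSO and 100% = no enzyme wells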
# TEM-1 counter = TEM-1 inhibition, counter-screen for VIM-2 inhibitors. inhibition, % at 5.6 µM. shares compounds with VIM-2 inhibitor. actives 3% (n = 1,300). Purified TEM-1, nitrocefin hydrolysis, epi-absorbance fluorescence;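 active means inhibition above that campaign's mean inhibition plus 3 SD, cut at about 0.46% in these data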;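 further: 0% = TEM-1 with DMSO and 100% = TEM-1 with 100 µM potassium clavulanate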
# VIM-2 inh conf = confirmation of P. aeruginosa VIM-2 metallo-beta-lactamase inhibitors; shares compounds with VIM-2 inhibitor; actives 96% (n = 1,300); purified VIM-2, nitrocefin hydrolysis, epi-absorbance; inhibition, % at 5.6 µM; AID 2187;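 active means inhibition of the VIM-2 beta-lactamase enzyme above about 11% from the earlier first-round screen, limit read from the data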;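 further: 0% = VIM-2 with DMSO and 100% = buffer wells without enzyme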
# The depositor's hits bear a star; / = not tested or not shown. The list is not random: actives were taken first. Their share in the collection is about 2%.
SMILES,PvdQ acylase,HKDC1 inh,ATG4B inhibitor,IMP-1 inh-1,VIM-2 inhibitor,beta cell repl,IMP-1 inh-2,VIM-2 FRET inh,TEM-1 counter,VIM-2 inh conf
CC(=O)NCc1nnc2c3ccccc3c(-c3ccccc3)nn12,7,-2,-2,-2,22*,-2,-3,-1,-4,33*
Nc1nc(NCCCN2CCOCC2)nc(Nc2ccccc2F)c1[N+](=O)[O-],-6,-5,0,-4,29*,1,-3,2,-11,51*
Cc1cccn2c(=O)c3cc(C(=O)N4CCN(Cc5ccccc5)CC4)sc3nc12,-16,-3,-62,/,/,-2,/,/,/,/
CCCc1nn(C)c2c(=O)[nH]c(-c3cc(S(=O)(=O)N4CCN(C)CC4)ccc3OCC)nc12,0,-3,-9,-2,17*,-3,-3,4,-7,26*
CC[C@@H](C)[C@H](NC(=O)Cc1c(C)c2cc3c(C)coc3c(C)c2oc1=O)C(=O)O,-3,6,-3,-4,2,-2,/,/,/,/
OC[C@H]1O[C@@H](O[C@@H]2[C@@H](CO)O[C@@](O)(CO)[C@H]2O)[C@H](O)[C@@H](O)[C@H]1O,-10,-2,-2,/,/,-3,/,/,/,/
Cc1cccc(Nc2c3c(nc4ncnn24)CCC3)c1,-4,-10,-8,-2,13*,-3,-3,-5,-5,29*
Cc1cc(Cl)ccc1NC(=S)NCCC(c1ccccc1)c1ccccc1,3,-3,1,-1,-4,-3,/,/,/,/
S=c1[nH]nc(-c2ccn[nH]2)n1-c1ccccc1Cl,11,1,3,-4,17*,-1,-3,34*,-4,22*
CN(C)CCCNc1ccc(-c2n[nH]c(=O)c3ccccc23)cc1[N+](=O)[O-],-9,3,4,-3,59*,-4,-2,2,-3,68*
CCN(CC)C(=O)CSc1nc(-c2cccs2)cc(-c2cccs2)c1C#N,-6,4,21,-3,-1,-3,/,/,/,/
COC(=O)c1ccsc1NC(=O)C1=COCCO1,3,0,-1,-1,13*,-2,-2,-3,-5,12*
CCOC(=O)c1cnc2c(C)c(Cl)ccc2c1NCCCN1CCOCC1,-3,0,-3,0,16*,2,0,1,-1,25*
Cc1cc2ccccc2c(=O)n1CC(=O)NCCC1=CCCCC1,-9,-1,-5,-2,-3,0,/,/,/,/
Cc1c(OC(C)C(=O)NCc2ccncc2)ccc2c3c(c(=O)oc12)CCCC3 (stereo not drawn),-17,-15,6,-2,51*,0,-3,17,-11,62*
CCNc1nc(NCC)nc(C(=O)NN)n1,-5,0,2,-4,-3,2,/,/,/,/
O=C(Nc1cccnc1)c1ccc([N+](=O)[O-])s1,-13,1,-4,/,/,-8,/,/,/,/
Cc1c(OCC(=O)NCc2ccccn2)ccc2c3c(c(=O)oc12)CCCC3,-14,4,8,-1,17*,2,-2,-3,-18,26*
COc1ccc(Oc2nc(-c3ccccn3)ncc2OC)cc1,7,2,-3,-5,16*,-2,-4,-24,-5,25*
Cc1cc(NCCCn2ccnc2)n2c(nc3ccccc32)c1C#N,-11,4,9,-3,82*,-4,-2,-13,-7,89*
COC(=O)CSc1nc(N)c(C#N)c(-c2ccc(O)cc2)c1C#N,-4,-5,-7,-1,18*,-2,-3,0,-7,36*
